The species named for test [1] is Homo sapiens. Briefly: Effect on VEGF-stimulated MAPK signaling pathway in HUVEC assessed as p38 MAPK phosphorylation level at 20 uM pretreated for 10 mins followed by VEGF stimulation and subsequent compound addition measured after 20 mins by Western blot analysis relative to control. The procedure, abridged: (§1)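 HUVEC grown to confluence in M199 with 10% FCS, ECGS, heparin, hydrocortisone, then starved ≥4 h in medium alone. Pre-incubated 10 min at 37°C with compound 20 µM in DMSO, then VEGF 50 ng/mL plus compound for 20 min. Lysates (30 µg) immunoblotted for phospho-ERK1/2, phospho-p38MAPK or phospho-Akt, with tubulin as loading control. ECL detection, densitometry. Results given relative to VEGF+DMSO on the same blot (100%), ≥2 independent experiments.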
For orientation: Immunoblotting shows a protein as a band on a membrane.

Test [2] is filed under the species Homo sapiens. Briefly: Effect on VEGF-stimulated PI3K signaling pathway in HUVEC assessed as AKT phosphorylation level at 20 uM pretreated for 10 mins followed by VEGF stimulation and subsequent compound addition measured after 20 mins by Western blot analysis relative to control. The procedure, abridged: as §1
The subject of test [3] is HUVEC. Briefly: Antimigratory activity against VEGF-stimulated HUVEC at 20 uM measured up to 15 hrs in presence of CMFDA probe by microscopy-based wound healing assay. It counts as functional, cell-based. The note with it: Homo sapiens. Put shortly: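 Confluent HUVEC (48 h growth) labelled with CMFDA (1:5000 of 10 mM stock), scratched with sterile tip, washed with PBS, then given VEGF 50 ng/mL plus compound 20 µM (DMSO control). Wounds imaged at 0 and 15 h by microscopy. Colonized area = area 0 h − area 15 h, expressed as percent of control set at 100%.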

For test [4], the species on record is Homo sapiens. Briefly: Effect on VEGF-stimulated MAPK signaling pathway in HUVEC assessed as ERK1/2 phosphorylation level at 20 uM pretreated for 10 mins followed by VEGF stimulation and subsequent compound addition measured after 20 mins by Western blot analysis relative to control. Put shortly: as §1

Structures are written as SMILES. Calls of active or inactive are those of the source. The rule behind the calls is not given here.

Regarding `CCOC(=O)c1cc2n(n1)CC(c1ccccc1)N2C(=O)Nc1cccc(F)c1` (stereo not given), the outcome in test [1] and in test [2] was Active. In addition, the outcome in test [3] was inactive.
Consider `CCOC(=O)c1cc2n(n1)CC(c1ccccc1)N2C(=O)Nc1cccc(C(F)(F)F)c1` (stereo not given), for which the outcome in test [1] and in test [2] was Active. Further, in test [4], the Activity was -75%. Further, the outcome in test [3] was inactive.
With `CCOC(=O)c1cc2n(n1)CC(c1ccccc1)N2C(=O)Nc1ccccc1F` (stereo not given), the result in test [1] was Active. Also, the result in test [2] and in test [3] was inactive.
In the case of `CCOC(=O)c1cc(NC(=O)Nc2ccc(F)cc2)n(CC(O)c2ccccc2)n1` (stereo not given), the Activity in test [1] was -81%. For the same molecule, the result in test [4] was Active. The outcome in test [2] and in test [3] was inactive.
Take `CCOC(=O)c1cc(NC(=O)Nc2cccc(C(F)(F)F)c2)n(CC(O)c2ccccc2)n1` (stereo not given): the Activity in test [1] was -61%. The result in test [4] was Active. Besides, the outcome in test [2] and in test [3] was inactive.
For the molecule `CCOC(=O)c1cc2n(n1)CC(c1ccccc1)N2C(=O)Nc1ccc(F)cc1` (stereo not given), the outcome in test [1] and in test [2] was Active. The result in test [3] was inactive.
As for `CC(C)(C)c1cc(NC(=O)Nc2ccccc2F)n(CC(O)c2ccccc2)n1` (stereo not given), in test [1], the Activity was -74%. Also, in test [4], the result was Active. Besides, the result in test [2] and in test [3] was inactive.
Regarding `CCOC(=O)c1cc(NC(=O)Nc2ccccc2F)n(CC(O)c2ccccc2)n1` (stereo not given), the results for the Activity in test [1] and in test [4] were 97% and -89%, respectively. Moreover, the outcome in test [2] and in test [3] was inactive.
Consider `CCOC(=O)c1cnn(CC(O)CC)c1NC(=O)Nc1cccc(C(F)(F)F)c1` (stereo not given), for which the outcome in test [1] and in test [2] was Active. Moreover, the outcome in test [4] and in test [3] was inactive.
`CCOC(=O)c1cc(NC(=O)Nc2cccc(F)c2)n(CC(O)c2ccccc2)n1` (stereo not given): the result in test [1] and in test [4] was Active. Further, the Activity in test [2] is 51%. The result in test [3] was inactive.
For `CCOC(=O)c1cnn(CC(=O)c2ccccc2)c1NC(=O)Nc1ccc(F)cc1`, the result in test [1] and in test [4] was Active. For the same molecule, the Activity in test [2] is 96%. In addition, in test [3], the result was inactive.
For the molecule `NC(=O)c1cnn2c1N(C(=O)Nc1cccc(C(F)(F)F)c1)C(c1ccccc1)C2` (stereo not given), the Activity in test [1] was in the range of 200 to 300%. Also, the result in test [4] and in test [3] was inactive. In test [2], the outcome was Active.
For the molecule `CC(C)(C)c1cc2n(n1)CC(c1ccccc1)N2C(=O)Nc1ccc(F)cc1` (stereo not given), the result in test [1] and in test [2] was Active. In addition, in test [3], the result was inactive.
`CC(C)(C)c1cc2n(n1)CC(c1ccccc1)N2C(=O)Nc1cccc(F)c1` (stereo not given): the outcome in test [1] and in test [2] was Active. Moreover, the result in test [3] was inactive.
With `CC(C)(C)c1cc(NC(=O)Nc2ccc(F)cc2)n(CC(O)c2ccccc2)n1` (stereo not given), the Activity was -70% in test [1], -67% in test [4] and -83% in test [2]. Further, in test [3], the outcome was inactive.
As to `CC(C)(C)c1cc(NC(=O)Nc2cccc(C(F)(F)F)c2)n(CC(O)c2ccccc2)n1` (stereo not given), the result in test [1] and in test [4] was Active. In test [3], the outcome was inactive.
For the molecule `CCOC(=O)c1cnn(CC(=O)c2ccccc2)c1NC(=O)Nc1cccc(F)c1`, the result in test [1] and in test [4] was Active. In addition, in test [2], the Activity worked out at 63%. Further, the outcome in test [3] was inactive.
For the molecule `CC(C)(C)c1cc(NC(=O)Nc2cccc(F)c2)n(CC(O)c2ccccc2)n1` (stereo not given), the Activity in test [1] stood at 199%. The outcome in test [4] and in test [2] was Active. For the same molecule, the result in test [3] was inactive.
In the case of `O=C(c1cnn2c1N(C(=O)Nc1cccc(C(F)(F)F)c1)C(c1ccccc1)C2)N1CCCCC1` (stereo not given), the Activity in test [1] is 200 to 300%; in test [4], 83%. In addition, in test [2], the result was Active. For the same molecule, the result in test [3] was inactive.
Take `CC(C)(C)c1cc2n(n1)CC(c1ccccc1)N2C(=O)Nc1ccccc1F` (stereo not given): the outcome in test [1] was Active. Moreover, the outcome in test [2] and in test [3] was inactive.
Regarding `CCCC(O)Cn1ncc(C(=O)OCC)c1NC(=O)Nc1cccc(C(F)(F)F)c1` (stereo not given), the Activity in test [1] is 180%; in test [4], -59%; in test [2] it was -29%. In addition, in test [3], the result was Active.
In the same order, the values of `CCOC(=O)c1cnn(CC(O)c2ccccc2)c1NC(=O)Nc1cccc(C(F)(F)F)c1` (stereo not given) are 150%, -70%, -37% and “inactive”.
In the same order, the values of `CCOC(=O)c1cnn2c1N(C(=O)Nc1cccc(C(F)(F)F)c1)C(c1ccccc1)C2` (stereo not given) are 200 to 300%, -26%, “Active” and “inactive”.
Take `CC(C)(C)c1cc2n(n1)CC(c1ccccc1)N2C(=O)Nc1cccc(C(F)(F)F)c1` (stereo not given): the Activity in test [1] came out at 140%. The outcome in test [2] was Active. For the same molecule, the outcome in test [3] was inactive.
In the case of `CCOC(=O)c1cnn(CC(C)O)c1NC(=O)Nc1cccc(C(F)(F)F)c1` (stereo not given), the outcome in test [1], in test [4] and in test [2] was Active. Also, in test [3], the result was inactive.
For the molecule `CCOC(=O)c1cnn(CC(=O)c2ccccc2)c1NC(=O)Nc1cccc(C(F)(F)F)c1`, the result in test [1], in test [4] and in test [2] was Active. In addition, the result in test [3] was inactive.
Turning to `CCOC(=O)c1cnn(CC(=O)c2ccccc2)c1NC(=O)Nc1ccccc1F`, the outcome in test [1] was Active. For the same molecule, the result in test [4], in test [2] and in test [3] was inactive.

For the origin of these results see ChEMBL document CHEMBL4033621, “Design, synthesis and biological evaluation of new pyrazolyl-ureas and imidazopyrazolecarboxamides able to interfere with MAPK and PI3K upstream signaling involved in the angiogenesis” (Eur J Med Chem, 2017).
